# Assay outcomes from PubChem BioAssay.
# Rows were chosen to be rich in hits. Some 1.8% of all compounds tested hit in one or more screens of this group.
# M4 ag – agonists of human muscarinic M4 receptor (CHRM4); activation, % at 3 µM; 0.14% of 360,000 active; CHO-K1 hM4/Gqi5, Fluo-8 calcium fluorescence; vehicle 0%, full acetylcholine response 100%;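 active = activation above the run mean over all test wells plus 3 SD, cut at about 32% in these data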;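 also: peak over basal fluorescence ratio per well then scaled between controls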
# M5 antag – blocks acetylcholine activation of human M5 receptor | P08912 | CHO-hM5 cells, Fluo-8 calcium fluorescence, ACh EC80 | inhibition, % at 3 µM | 0.59% of 360,000 active;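 active = inhibition above a per-plate cutoff, the mean of that plate's test compounds plus 3 SD, cut at about 27% in these data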
# Target sequence (P08912 whole entry, looked up): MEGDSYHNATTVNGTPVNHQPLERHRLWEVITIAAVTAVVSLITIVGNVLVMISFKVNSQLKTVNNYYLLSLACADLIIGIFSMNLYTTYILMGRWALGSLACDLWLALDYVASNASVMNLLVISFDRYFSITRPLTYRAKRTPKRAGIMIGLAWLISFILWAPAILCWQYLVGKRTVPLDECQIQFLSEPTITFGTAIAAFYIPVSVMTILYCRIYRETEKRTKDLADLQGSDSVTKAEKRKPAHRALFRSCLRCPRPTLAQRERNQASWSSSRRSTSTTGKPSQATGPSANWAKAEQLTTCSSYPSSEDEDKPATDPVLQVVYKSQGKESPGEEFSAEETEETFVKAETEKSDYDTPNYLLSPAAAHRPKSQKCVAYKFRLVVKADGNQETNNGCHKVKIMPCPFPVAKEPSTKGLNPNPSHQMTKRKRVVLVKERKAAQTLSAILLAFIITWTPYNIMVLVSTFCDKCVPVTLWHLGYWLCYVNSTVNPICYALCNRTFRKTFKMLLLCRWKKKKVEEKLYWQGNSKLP
# M4 PAM – positive allosteric modulators of human muscarinic M4 receptor; P08173; AID 624126; 0.4% of 360,000 active; CHO-K1 hM4/Gqi5, Fluo-8 calcium fluorescence, ACh EC20; 0% = ACh EC20, 100% = maximal ACh; activation, % at 3 µM;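 active = activation above its plate's cutoff, the mean activation of sample wells plus 3 SD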
# CHRM5 PAM – CHRM5 positive allosteric modulation; P08912; CHO-K1 hM5, Fluo-8 calcium, ACh EC20 PAM; 0% = ACh EC20, 100% = ACh EC100; activation, % at 3 µM; 0.3% of 360,000 active; AID 624038;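 active = activation above the run cutoff, the mean activation of all test compounds plus 3 SD, cut at about 18% in these data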
#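 Replicates: One well per compound, no replicates | System: Human M5 receptor in CHO-K1 cells | Benchmarks: Low control EC20 acetylcholine (0%), high control EC100 acetylcholine (100%) | Probe or stimulus: Acetylcholine, EC20 level | Times: Fluo-8 loading 80 min at 37 °C plus 30 min room temperature | Signal: Intracellular calcium via Fluo-8 fluorescence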
# M5 ag – CHRM5 agonism in calcium assay. 0.19% of 360,000 active. activation, % at 3 µM. AID 624037. P08912. CHO-K1 hM5 cells, Fluo-8 calcium fluorescence; 0% DMSO wells, 100% maximal acetylcholine response;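 active = activation above the run's mean over test compounds plus 3 SD, cut at about 23% in these data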;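 also: signal is peak over basal fluorescence ratio across the kinetic read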
# CHRM4 antagonist – blocks acetylcholine activation of human M4 receptor | P08173 | CHO-hM4 cells, ACh EC80, Fluo-8 calcium fluorescence | inhibition, % at 3 µM | 0.73% of 360,000 active | AID 624125;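 active = inhibition above its plate's cutoff, the mean inhibition of sample wells plus 3 SD, cut at about 27% in these data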
# A number is an active result; 0 = inactive.
SMILES,M4 ag,M5 antag,M4 PAM,CHRM5 PAM,M5 ag,CHRM4 antagonist
Cc1ccc(-c2noc(C3CCCN(C(=O)c4c(F)cccc4F)C3)n2)cc1 (configuration not stated),0,0,0,0,0,0
CCN(CC)c1ccc(C(=C2C=CC(=[N+](CC)CC)C=C2)c2ccc(N(CC)CC)cc2)cc1,0,36,0,0,0,43
O=C(Nc1nncs1)C1CCCC1,0,0,0,19,0,0
COc1cccc(NC(=O)CSCC(=O)O)c1,0,0,33,0,0,0
Cc1ccc(/C=C2\SC(N3CCN(C(c4ccccc4)c4ccccc4)CC3)=NC2=O)o1,0,38,0,0,0,82
O=C(Nc1ccc(N2CCOCC2)cc1N1CCOCC1)c1ncoc1-c1cccc(F)c1,0,0,0,0,0,0
O=C(Nc1ccncc1)c1ccc(-c2ccccc2)cc1,0,33,0,0,0,0
CCOc1ccc(N/C(=N/c2nc(C)cc(C)n2)NC(=O)CC)cc1,0,0,0,0,0,0
CCn1c(SCC(=O)NC2CCCCC2)nc2ccccc2c1=O,0,0,0,0,0,0
COCCCNC(=O)C[C@H]1C[C@H](C(=O)N(C(C)C)C(C)C)[C@@]2(C)c3[nH]c4ccc(Cl)cc4c3CCN2C1=O,0,0,0,0,0,0
CCOC(=O)C1=C(COC(=O)CNS(=O)(=O)c2c(F)cc(F)cc2Br)NC(=O)NC1C (configuration not stated),0,0,0,0,0,0
COc1ccc(Cl)cc1C(=O)NNC(=O)CNC(=O)c1ccco1,0,0,0,0,0,0
O=C(/C=C/c1ccccc1)N1c2ccccc2Sc2ccc(C(F)(F)F)cc21,0,0,29,0,0,0
NCCCCCc1nnc(SC/C=C/c2ccccc2)o1,0,0,0,0,0,38.5
Cn1nc(C(C)(C)C)cc1C(=O)NCc1ccc2c(c1)OCO2,0,29,0,0,0,0
CN(C)CCN(Cc1cccs1)c1ccccn1,0,0,0,0,0,27
CN(Cc1ccccc1)C1=CC(=[N+]2CCCCC2)CC(C)(C)C1,0,0,0,0,0,54
CC(=O)Nc1ccc(S(=O)(=O)N(C)c2ccc(OCCOc3cccc(C)c3)cc2)cc1,0,0,0,0,0,39
CN1CCC(=C2c3ccccc3C(O)c3ccccc32)CC1 (configuration not stated),0,99,0,0,0,96
Nc1ccc2nc3c(=O)n(CCc4ccccc4)c(=O)[nH]c3nc2c1,45,33,0,0,165,0
COc1ccc(C2=NOC(C(=O)NCc3ccc(F)cc3)C2)cc1 (configuration not stated),0,0,0,0,0,0
CCOC(=O)c1sc2nc(C)cc(C)c2c1N,0,0,51.0,0,0,28.3
Cc1c(N=C/C=C/c2ccccc2)c(=O)n(-c2ccccc2)n1C,0,0,0,0,0,53
CCN(Cc1ccccc1)C(=O)CCc1nc(CN2CCN(C(=O)c3ccc([N+](=O)[O-])cc3)CC2)no1,0,0,0,0,0,0
COCCNC(=O)NC(=O)CSc1nc(C)c(C)c(C)n1,0,0,0,0,0,0
SMILES,M4 ag,M5 antag,M4 PAM,CHRM5 PAM,M5 ag,CHRM4 antagonist
Cc1ccccc1C(OCCN(C(C)C)C(C)C)c1ccccc1 (configuration not stated),0,99,0,0,0,99
Nc1nnc(SCC(=O)Nc2cccnc2Cl)s1,0,0,23,0,0,0
O=C(C[C@@H]1C[C@H]2c3cc(NC(=O)NC4CCCCC4)ccc3O[C@H]2[C@H](CO)O1)NC1CCCCC1,0,0,0,0,0,0
O=C1C(Nc2ccc(O)cc2)=C/C(=N/S(=O)(=O)c2cccs2)c2ccccc21,0,35,0,0,0,0
CCC(=O)N1CCc2cc(S(=O)(=O)CCC(=O)Nc3nc(C)cs3)ccc21,0,0,0,28,0,0
O=C(c1ccc(Cl)c([N+](=O)[O-])c1)N(c1ccccn1)c1ccccn1,0,0,0,20,0,0
CCOC(=O)[C@H]1[C@H]2COc3cc(OC)ccc3[C@@H]2N2C(=O)CN(Cc3ccc(C)cc3)C(=O)[C@@]12C,0,0,0,0,0,0
CCN(CC)S(=O)(=O)c1cccc(NC(=O)/C=C/c2ccc([N+](=O)[O-])cc2)c1,0,0,0,0,0,0
CCC(=O)N1CCN(C(=O)c2ccccc2)CC1,0,0,0,0,0,75
CC(C)CNC(=O)C1(C)CCCN1C(=O)c1csnn1 (configuration not stated),0,0,0,0,0,0
CCOc1ccc(NC(=O)C2CCC(C)(C(=O)O)C2(C)C)cc1 (configuration not stated),0,0,0,0,0,0
c1ccc(CCNc2nc(-c3ccccn3)nc3ccccc23)cc1,0,0,0,0,0,0
CCCCn1c(N)c(N(CCOC)C(=O)c2cc3c(s2)CCCCC3)c(=O)[nH]c1=O,0,0,24,0,0,0
c1ccc2c(CCNc3ncnc4nc[nH]c34)cccc2c1,0,33.4,0,0,0,28.8
C[C@@]12C(=O)Nc3ccc(Br)cc3C(=O)N1[C@H]1c3ccccc3OC[C@@H]1[C@@H]2c1ccccc1,0,0,0,0,0,35.4
O=C(Nc1ccnn1C1CCN(C(=O)c2cccc(C(F)(F)F)c2)CC1)C1CC1,0,0,21.3,0,0,0
CCCn1c(=S)[nH]c2cc(C(=O)N3CCN(c4ccccc4OC)CC3)ccc2c1=O,0,0,0,0,0,39
CCOC(=O)c1sc(NC(=O)CN2C(=O)NC3(CCCCCCC3)C2=O)c(C(=O)OCC)c1C,0,0,0,0,0,27
Nc1c(-c2cccc(Cl)c2)cnc2c(-c3ccccc3)cnn12,0,0,0,0,0,0
Cc1ccc(C(=O)c2c(C)oc3c2C(=O)C(=O)c2ccccc2-3)cc1,0,0,0,0,0,0
O=C(NC(=S)N1CCCCC1c1cccnc1)c1ccc(Br)cc1 (configuration not stated),0,0,15,0,0,0
Cc1ccc(C)c(NC(=O)c2ccccc2C(=O)c2ccccc2)c1,0,0,0,0,0,0
Cc1nn(-c2ccccc2)c(-c2ccccc2[N+](=O)[O-])c1CC#N,0,0,0,0,0,0
